Data as given in ChEMBL document CHEMBL1131331, “Structure-activity studies on anticonvulsant sugar sulfamates related to topiramate. Enhanced potency with cyclic sulfate derivatives” (J Med Chem, 1998).

Tests used:
Assay type in all cases: functional
Mus musculus [1] = experiment: Activity against maximal electroshock seizures in mice, 4 hr following oral administration of 75 mg/kg
In short: (§1)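 Mouse maximal electroshock seizure test. An electric shock is applied through corneal electrodes, and block of the hind-limb tonic-extensor seizure is scored. Compounds are given orally, usually to 10 mice per group, and tested 4 h after dosing. The result is reported as percent of dosed animals protected at the stated dose.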

Mus musculus [2] = experiment: Activity against maximal electroshock seizures in mice, 4 hr following oral administration of 300 mg/kg of compound; in short: as §1
Mus musculus [3] = experiment: Activity against maximal electroshock seizures in mice, 4 hr following oral administration of 35 mg/kg of compound; in short: as §1
Mus musculus [4] = experiment: Inhibition of maximal electroshock seizures in mice, 4 hr following 10 mg/kg p.o. administration.; details: route oral; in short: as §1
Mus musculus [5] = experiment: Effective dose against maximal electroshock seizures in mice, at 4 hr following oral administration of 10 mg/kg of compound

| Compound | Block (Mus musculus [1]) [%] | further results |
| --- | --- | --- |
| CC1(C)O[C@@H]2[C@@H](CO[C@@]3(COS(=O)(=O)NCc4ccccc4)OC(C)(C)O[C@@H]23)O1 | 0 |  |
| CC1(C)O[C@H]2[C@@H]3OC(C(F)(F)F)(C(F)(F)F)O[C@@H]3CO[C@@]2(COS(N)(=O)=O)O1 | 40 |  |
| NS(=O)(=O)OC[C@@]12OC[C@H]3OC4(CCCCC4)O[C@H]3[C@@H]1OC1(CCCCC1)O2 | 0 |  |
| CCC(OS(N)(=O)=O)[C@@]12OC[C@H]3OC(C)(C)O[C@H]3[C@@H]1OC(C)(C)O2 (stereo partly drawn) | 0 |  |
| NS(=O)(=O)OC[C@]12CCC[C@H]1[C@@H]1OS(=O)(=O)O[C@@H]1CC2 | 0 |  |
| CC1(C)O[C@H]2CCCO[C@@]2(COS(N)(=O)=O)O1 | 0 | Block (Mus musculus [2]): 100% |
| CC1(C)O[C@H]2[C@@H]3O[C@](C)(C(C)(C)C)O[C@@H]3CO[C@@]2(COS(N)(=O)=O)O1 | 0 |  |
| CC1(C)O[C@H]2[C@H]3C(CO[C@@]2(COS(N)(=O)=O)O1)C3(Cl)Cl (stereo partly drawn) | 0 |  |
| CC1(C)O[C@H]2C=CCO[C@@]2(COS(N)(=O)=O)O1 |  | Block (Mus musculus [2]): 0% |
| CC1(C)O[C@@H]2[C@@H](CO[C@@]3(CCS(N)(=O)=O)OC(C)(C)O[C@@H]23)O1 | 0 |  |
| Cc1ccc(S(=O)(=O)/N=S2\O[C@@H]3[C@@H](CO[C@@]4(COS(N)(=O)=O)OC(C)(C)O[C@@H]34)O2)cc1 (stereo partly drawn) | 0 | Block (Mus musculus [2]): 75% |
| CC1(C)O[C@H]2[C@@H]3OC(=O)O[C@@H]3CO[C@@]2(COS(N)(=O)=O)O1 | 0 | Block (Mus musculus [2]): 70% |
| COC1(OC)O[C@@H]2[C@@H](CO[C@@]3(COS(N)(=O)=O)OC(C)(C)O[C@@H]23)O1 | 0 |  |
| NS(=O)(=O)OC[C@@]12OC[C@H]3OS(=O)(=O)O[C@H]3[C@@H]1OC1(CCCCC1)O2 | 0 | Block (Mus musculus [2]): 10% |
| NS(=O)(=O)OC[C@]12CCC[C@H]1[C@@H]1C[C@@H]1CC2 | 0 |  |
| CCO[C@@H]1[C@H](OCC)CO[C@@]2(COS(N)(=O)=O)OC(C)(C)O[C@@H]12 | 0 | Block (Mus musculus [2]): 40% |
| C[C@H]1O[C@@H]2[C@@H](CO[C@@]3(COS(N)(=O)=O)OC(C)(C)O[C@@H]23)O1 | 0 |  |
| CC1(C)O[C@@H]2[C@@H](CO[C@@]3(CCOS(N)(=O)=O)OC(C)(C)O[C@@H]23)O1 | 0 |  |
| CC1(C)O[C@@H]2[C@@H](CO[C@@]3(COS(C)(=O)=O)OC(C)(C)O[C@@H]23)O1 | 0 |  |
| COc1ccc(NS(=O)(=O)OC[C@@]23OC[C@H]4OS(=O)(=O)O[C@H]4[C@@H]2OC(C)(C)O3)cc1 | 0 |  |
| CC1(C)O[C@H]2[C@@H]3O[C@@H]3CO[C@@]2(COS(N)(=O)=O)O1 | 30 |  |
| NS(=O)(=O)OC[C@@]12OC[C@H]3O[C@@H](c4ccccc4)O[C@H]3[C@@H]1O[C@H](c1ccccc1)O2 | 0 |  |
| CC1(C)O[C@H]2[C@@H]3OB(c4ccccc4)O[C@@H]3CO[C@@]2(COS(N)(=O)=O)O1 | 0 |  |
| CC1(C)O[C@H]2[C@@H]3OCCO[C@@H]3CO[C@@]2(COS(N)(=O)=O)O1 | 0 |  |
| CC[C@@]1(C)O[C@@H]2[C@@H](CO[C@@]3(COS(N)(=O)=O)OC(C)(C)O[C@@H]23)O1 | 90 |  |
| CC[C@H]1O[C@@H]2[C@@H](CO[C@@]3(COS(N)(=O)=O)OC(C)(C)O[C@@H]23)O1 | 90 | Block (Mus musculus [3]): 10% |
| CC1(C)O[C@H]2[C@@H]3OS(=O)(=O)O[C@@H]3CO[C@@]2(COC(N)=O)O1 | 0 |  |

| Compound | Block (Mus musculus [1]) [%] | further results |
| --- | --- | --- |
| NS(=O)(=O)OC[C@@]12CCCC[C@@H]1CCC2 | 0 |  |
| CC1(C)O[C@H]2[C@@H]3OC(=S)O[C@@H]3CO[C@@]2(COS(N)(=O)=O)O1 | 12.5 |  |
| CC1(C)O[C@H]2[C@H](Br)[C@@H](Br)CO[C@@]2(COS(N)(=O)=O)O1 | 100 | Block (Mus musculus [4]): 0%; ED50 (Mus musculus [5]): 21 mg/kg |
| CC1(C)O[C@H]2[C@@H]3OS(=O)O[C@@H]3CO[C@@]2(COS(N)(=O)=O)O1 (stereo partly drawn) |  | ED50 (Mus musculus [5]): 5.7 mg/kg |
| CC1(C)O[C@H]2[C@@H]3O[C@H](C(C)(C)C)O[C@@H]3CO[C@@]2(COS(N)(=O)=O)O1 | 0 |  |
| CO[C@@H]1[C@H](OC)CO[C@@]2(COS(N)(=O)=O)OC(C)(C)O[C@@H]12 | 0 |  |
| CC1(C)O[C@H]2[C@@H]3OS(=O)(=O)O[C@@H]3CO[C@@]2(COS(=O)(=O)N2CCN(Cc3ccccc3)CC2)O1 | 0 |  |
| Cc1ccc(S(=O)(=O)N=S2(=O)O[C@@H]3[C@@H](CO[C@@]4(COS(N)(=O)=O)OC(C)(C)O[C@@H]34)O2)cc1 (stereo partly drawn) |  | Block (Mus musculus [2]): 80% |
| C[C@@H]1O[C@@H]2[C@@H](CO[C@@]3(COS(N)(=O)=O)OC(C)(C)O[C@@H]23)O1 | 100 | Block (Mus musculus [4]): 0% |
| CSC(=O)O[C@H]1CO[C@@]2(COS(N)(=O)=O)OC(C)(C)O[C@H]2[C@@H]1I | 90 | Block (Mus musculus [4]): 0%; ED50 (Mus musculus [5]): 30 mg/kg |
| CC1(C)O[C@H]2[C@@H]3OCO[C@@H]3CO[C@@]2(COS(N)(=O)=O)O1 | 0 |  |
| CC(=O)NS(=O)(=O)OC[C@@]12OC[C@H]3OC(C)(C)O[C@H]3[C@@H]1OC(C)(C)O2 | 30 |  |
| CN(C[C@@]12OC[C@H]3OC(C)(C)O[C@H]3[C@@H]1OC(C)(C)O2)S(N)(=O)=O | 0 |  |
| CC1(C)O[C@@H]2[C@@H](CC[C@@]3(COS(N)(=O)=O)CCC[C@@H]23)O1 | 0 |  |
| CC1(C)O[C@H]2[C@@H]3OC4(CCCC4)O[C@@H]3CO[C@@]2(COS(N)(=O)=O)O1 | 0 |  |
| CB1O[C@@H]2[C@@H](CO[C@@]3(COS(N)(=O)=O)OC(C)(C)O[C@@H]23)O1 | 0 | Block (Mus musculus [2]): 50% |
| CC1(C)C[C@H]2[C@@H]3OC(C)(C)O[C@@H]3CC[C@@]2(COS(N)(=O)=O)C1 | 0 |  |
| CC1(C)O[C@H]2[C@@H]3O[C@H](c4ccccc4)O[C@@H]3CO[C@@]2(COS(N)(=O)=O)O1 | 20 | Block (Mus musculus [3]): 0% |
| CCCCNS(=O)(=O)OC[C@@]12OC[C@H]3OC(C)(C)O[C@H]3[C@@H]1OC(C)(C)O2 | 80 | Block (Mus musculus [4]): 0% |
| CC1(C)O[C@@H]2[C@@H](CO[C@@]3(CNS(N)(=O)=O)OC(C)(C)O[C@@H]23)O1 | 0 |  |
| CC1(C)O[C@@H]2[C@@H](CO[C@@]3(CCCOS(N)(=O)=O)OC(C)(C)O[C@@H]23)O1 | 0 |  |
| CC1(C)O[C@H]2[C@@H]3OS(=O)(=O)O[C@@H]3CO[C@@]2(COS(=O)(=O)N2CCCCC2)O1 | 0 |  |
| CCC1(CC)O[C@@H]2[C@@H](CO[C@@]3(COS(N)(=O)=O)OC(CC)(CC)O[C@@H]23)O1 | 0 | Block (Mus musculus [2]): 70% |
| CC(OS(N)(=O)=O)[C@@]12OC[C@H]3OC(C)(C)O[C@H]3[C@@H]1OC(C)(C)O2 (stereo partly drawn) | 0 |  |
| NS(=O)(=O)OC[C@@]12CCC=C[C@@H]1CCC2 | 0 |  |
| CCO[C@@H]1O[C@@H]2[C@@H](CO[C@@]3(COS(N)(=O)=O)OC(C)(C)O[C@@H]23)O1 | 0 |  |
